FGF22 binding = FGF22 (human) thermal shift binding; Q9HCT0; recombinant FGF22 thermal shift, SYPRO orange fluorescence; percent of sucrose octasulfate shift, DMSO zero; activity (Tm shift, normalised), % at 9.99 µM; 340,000 tested, 1.5% active;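 active means mean Tm shift, scaled 0 neutral to 100 positive control, at about 1.3% or above, every replicate too, limit read from the data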
ARFGAP1 inhibitor = inhibits rat ARF GTPase activating protein 1. inhibition, % at 16.5 µM. AID 651572. 360,000 tested, 0.26% active. Q62848. Arfgap1-stimulated ARF1 GTP hydrolysis, GDP FP detection;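 active means inhibition above a per-plate limit, mean inhibition of low control wells plus 3 SD, cut at about 25% in these data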
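Material – truncated rat Arfgap1 GAP domain · Buffer or medium – HEPES-based buffer, pH 7.5 · Reagent – human ARF1(Δ1-17)-GTP substrate · Dosing – 16.5 µM single point, 1.26% DMSO · Schedule – GTP hydrolysis reaction 2 h at 25 °C · Technique – GDP detection by fluorescence polarization · Benchmarks – No-Arfgap1 wells (100%) versus DMSO full-reaction wells (0%) · Repeats – single replicate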
Efflux pump mplx = blocks antifungal efflux pumps in multiplex yeast assay. 330,000 tested, 0.44% active. S. cerevisiae Candida pump triplex, Nile Red efflux. inhibition, % at 10 µM;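 active means plate passing quality check with inhibition over a set limit, or well fluorescence over plate mean plus 4 SD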;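 further: Nile Red retained in pooled yeast measured as flow cytometry median fluorescence; higher means more Nile Red kept so more efflux inhibition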
Rtt109 HAT inh = inhibitors of Candida albicans Rtt109/Vps75 histone acetyltransferase; purified Rtt109/Vps75, ThioGlo CoA-SH fluorescence, 4 h; inhibition, % at 34.9 µM; 330,000 tested, 0.16% active;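 active means inhibition of at least 50% in every replicate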
Target sequence (Q5AAJ8 whole entry, looked up): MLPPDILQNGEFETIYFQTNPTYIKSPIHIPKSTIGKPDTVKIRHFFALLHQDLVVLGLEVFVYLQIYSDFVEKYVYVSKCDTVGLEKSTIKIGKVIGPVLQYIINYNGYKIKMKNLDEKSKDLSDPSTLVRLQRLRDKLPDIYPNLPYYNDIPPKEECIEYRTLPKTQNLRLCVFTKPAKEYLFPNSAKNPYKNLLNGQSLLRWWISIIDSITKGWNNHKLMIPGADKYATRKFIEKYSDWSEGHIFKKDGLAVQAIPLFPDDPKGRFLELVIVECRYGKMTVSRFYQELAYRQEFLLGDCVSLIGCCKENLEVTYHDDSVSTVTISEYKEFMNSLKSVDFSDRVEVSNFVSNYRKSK
ASAP1 GAP inh = ASAP1 ArfGAP inhibition | ASAP1-stimulated ARF1 GTP hydrolysis, GDP FP detection | inhibition, % at 16.5 µM | 360,000 tested, 0.19% active; in the data active means inhibition above about 25%
Target sequence (Q9ULH1 325-724 limits assumed): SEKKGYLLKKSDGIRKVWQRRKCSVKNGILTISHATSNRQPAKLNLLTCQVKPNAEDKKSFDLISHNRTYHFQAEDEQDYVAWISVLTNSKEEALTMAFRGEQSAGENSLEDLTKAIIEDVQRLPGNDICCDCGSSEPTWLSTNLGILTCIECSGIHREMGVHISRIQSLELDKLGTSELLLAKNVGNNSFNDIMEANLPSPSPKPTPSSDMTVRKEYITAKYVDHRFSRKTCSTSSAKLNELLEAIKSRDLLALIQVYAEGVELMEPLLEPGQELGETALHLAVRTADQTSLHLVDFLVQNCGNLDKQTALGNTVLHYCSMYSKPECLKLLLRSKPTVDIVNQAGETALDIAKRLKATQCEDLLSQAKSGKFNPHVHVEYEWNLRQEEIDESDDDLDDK
ASAP1 inh confirm = confirmation of human ASAP1 inhibitors | inhibition, % at 16.5 µM | shares compounds with ASAP1 GAP inh | ASAP1-stimulated Arf1 GTPase, GDP fluorescence polarization | 620 tested, 37% active;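 active means mean inhibition over triplicates exceeds the hit threshold derived for the earlier primary screening run, cut at about 25% in these data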
ARFGAP1 inh conf = rat ARFGAP1 inhibition, confirmed | shares compounds with ARFGAP1 inhibitor | ARFGAP1-stimulated ARF1 GTP hydrolysis, GDP tracer FP | inhibition, % at 16.5 µM | 890 tested, 30% active | AID 651608;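 active means average inhibition over triplicates above the hit cutoff set in the earlier primary screen, cut at about 25% in these data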
A number is an active result; 0 = inactive; ? = inconclusive; - = no result given. Most compounds without a hit are left out; they make up all but 1.9% or so of the library.

SMILES | FGF22 binding | ARFGAP1 inhibitor | Efflux pump mplx | Rtt109 HAT inh | ASAP1 GAP inh | ASAP1 inh confirm | ARFGAP1 inh conf
CCOC(=O)C(=O)N1CCN(c2nc(-c3ccc(Cl)cc3)cs2)CC1 | 0 | 0 | 0 | 0 | 0 | - | -
COC(=O)c1ccc(Nc2nc(-c3ccncc3)nc3ccccc23)cc1 | 0 | 34 | 0 | ? | 0 | - | 34
Cc1ccc2nc(SCC(=O)N3CCCCCC3)nc(=O)n2c1 | 0 | 62 | 0 | 0 | 44 | 44 | 77
COc1ccc(-c2cc(-c3ccc(OC)c(OC)c3)n[nH]2)c(O)c1 | - | 31 | 0 | 0 | 38 | 34 | 37
Cc1cccc(-c2n[nH]nc2C2=CC(=O)CC(C)(C)C2)c1 | 0 | 42 | - | - | 0 | - | 0
O=C(N/N=C/C=C/c1ccc([N+](=O)[O-])cc1)c1cccs1 | - | 60 | 0 | 0 | 54 | 67 | 66
O=C(c1cccnc1)N1C[C@@H]2[C@H](c3ccccc31)[C@@H](CO)N2C(=O)C1CCCC1 | 0 | - | - | - | - | - | -
Oc1ccccc1C=NNC(=S)NN=Cc1ccccc1O | 0 | 55 | - | 0 | 32 | 58 | 71
CCOC(=O)c1cc(C#N)c(SC)nc1C | 0 | 0 | 0 | 0 | 0 | - | -
COc1ccc(-c2nn(C)c3sc(C(=O)NCCN(C)C)cc23)cc1OC | 0 | 33 | 0 | 0 | 26 | 54 | 54
O=C(NC1(O)C(=O)c2ccccc2C1=O)c1c(Cl)cccc1Cl | 0 | 26 | 0 | 0 | 0 | - | 0
Cc1cc(C)c2nc(N3C(=O)C(O)=C(C(=O)c4ccco4)C3c3cccc(O)c3)sc2c1 (stereo unspecified) | - | 25 | 0 | 0 | 26 | 39 | 39
Cn1nccc1C(=O)NC1CCCc2c1cnn2-c1ccc(C(C)(C)C)cc1 (stereo unspecified) | 0 | 0 | 0 | 0 | 0 | - | -
COc1cc2c3nnc(-c4ccc(F)cc4)c-3cn(Cc3ccccc3F)c2cc1OC | 0 | 152 | - | 0 | 58 | 83 | 172
COC(=O)C1C2C=CC3(CN(C(C)c4ccc(OC)cc4)C(=O)C13)O2 (stereo unspecified) | - | 0 | 0 | 0 | 0 | - | -
COc1ccc(C(=O)Nc2ccc3nc(N4CCN(C)CC4)cc(C)c3c2)c(OC)c1 | 0 | 50 | 0 | 0 | 37 | 66 | 71
COc1ccccc1NC(=O)Cc1csc(NC(=S)Nc2ccc(C)cc2)n1 | - | 27 | 0 | 0 | 0 | - | 0
Cc1ccc2nc(SCC(=O)N3CCCCC3)nc(=O)n2c1 | 0 | 48 | 0 | 0 | 29 | 33 | 57
Cc1sc2ncnc(N3CCC(C(=O)NCC(=O)Nc4ccc(F)c(F)c4)CC3)c2c1C | 0 | 25 | 0 | 0 | 0 | - | 0
COc1ccc(CN(C(=O)c2ccc(CN3CCOCC3)o2)C(C(=O)NCC2CCCO2)c2ccc(F)cc2)cc1 (stereo unspecified) | 0 | 0 | 0 | 0 | 0 | - | -
CCCC(=O)NC(=S)Nc1ccccc1N1CCOCC1 | 0 | 0 | 0 | 0 | 0 | - | -
COc1ccc(CC(N)c2csc(Nc3cccc(OC)n3)n2)cc1 (stereo unspecified) | 0 | 0 | - | - | 0 | - | -
COc1ccc(C2C(C(=O)c3ccccc3)N3c4ccccc4C=CC3C2[N+](=O)[O-])cc1 (stereo unspecified) | 0 | 27 | - | 0 | 29 | 0 | 0
N#Cc1ccc(-c2ccc(OCC(=O)NCC(=O)Nc3ccc(F)c(F)c3F)cc2)cc1 | 0 | 58 | 0 | 0 | 37 | 51 | 80
CN1CCN(c2oc(-c3ccccc3F)nc2S(=O)(=O)c2ccc(Cl)cc2)CC1 | - | - | 0 | 0 | - | - | -
SMILES | FGF22 binding | ARFGAP1 inhibitor | Efflux pump mplx | Rtt109 HAT inh | ASAP1 GAP inh | ASAP1 inh confirm | ARFGAP1 inh conf
COc1ccc(CC(=O)NCC2CCCN(Cc3cccc(C(F)(F)F)c3)C2)cc1 (stereo unspecified) | 0 | 0 | 0 | 0 | 0 | - | -
CCN(CC)CCOC(=O)c1ccc(N/C=C(/C#N)c2nc(-c3ccc(OC)c(OC)c3)cs2)cc1 | 0 | 115 | 0 | 0 | 71 | 184 | 196
O=C(c1ccccc1)c1nc2ccccc2[nH]c1=O | - | 0 | 0 | 0 | 0 | - | -
Cc1ccc(OCc2ccc(C(=O)Nc3ccc(C(N)=O)cc3)o2)c([N+](=O)[O-])c1 | 0 | 86 | 0 | 0 | 60 | 88 | 116
O=C(O)c1cc(Br)ccc1NS(=O)(=O)c1cccc2nsnc12 | 0 | 0 | 0 | 0 | 0 | - | -
COC(=O)C1CC(=O)N(c2ccc(C)cc2)C1 (stereo unspecified) | 0 | 0 | 0 | 0 | 0 | - | -
Cc1cc2oc3cc(NCCC4CCCN4C)ccc3c(=O)c2cc1C (stereo unspecified) | 0 | 31 | 0 | 0 | 28 | 38 | 30
O=C(NCc1ccncc1)C(=O)N/N=C/c1ccc(OCc2ccccc2)cc1 | 0 | 58 | 0 | 0 | 31 | 41 | 99
Cc1nn(-c2nnc(NCc3ccccc3)nn2)c(C)c1Br | - | 0 | 0 | 0 | 0 | - | -
C[C@H]1C(=O)N(c2ccccc2)[C@@H]1c1ccccc1 | 0 | 0 | 0 | 0 | 0 | - | -
COc1ccc(/C=C/c2nc(N)nc(-c3ccccc3O)n2)cc1OC | 0 | 30 | 0 | 0 | 0 | - | 38
Cc1ccc(-c2cc(C(=O)NCCc3ccc(S(N)(=O)=O)cc3)c3ccccc3n2)cc1 | 0 | 0 | 0 | 0 | 0 | - | -
Cc1cc(NC(=O)CCCC(=O)NCc2ccccc2)no1 | 0 | 0 | 0 | 0 | 0 | - | -
Cc1c(C(=O)NCc2ccccc2)oc2ccc(S(=O)(=O)N3CCC4(CC3)OCCO4)cc12 | - | 0 | 0 | 0 | 0 | - | -
O=C(CSc1ccccc1)Nc1ccc(-c2nc3ccccc3[nH]2)cc1 | - | 45 | 0 | 0 | 57 | 57 | 59
Cc1cccc(NC(=O)C2C(c3ccccc3)C2(Cl)Cl)c1 (stereo unspecified) | 0 | 28 | 0 | 0 | 0 | - | 0
COc1ccc2c(c1)[C@H]1[C@H](CO2)[C@H](c2ccccc2)[C@]2(C)C(=O)Nc3cc(C)ccc3C(=O)N12 | 0 | 0 | 0 | 0 | 0 | - | -
O=C(Nc1cccc(-c2nc3ccccc3[nH]2)c1)c1cccc(NC(=O)c2ccco2)c1 | - | 77 | 0 | 0 | 44 | 76 | 123
c1ccc(-c2nn3c(-c4ccccc4)nnc3o2)cc1 | 0 | 0 | - | - | 0 | - | -
CC(=O)Nc1cc(-c2ccc(N3CCN(C)CC3)cc2)cn2c(-c3ccc(S(C)(=O)=O)cc3)cnc12 | 0 | 74 | - | - | 69 | 148 | 142
COc1cc(NC(=O)c2cc3c(C)nc4ccccc4c3o2)cc(OC)c1OC | 0 | 47 | 0 | 0 | 33 | 69 | 52
CCOC(=O)N1CCN(C(=O)CSc2nc3c([nH]c4ccccc43)c(=O)n2CCOC)CC1 | 0 | 0 | 0 | 0 | 0 | - | -
CCN(CC)CCOC(=O)c1ccc(NC(=O)c2cn(-c3ccccc3)nc2-c2cccs2)cc1 | 0 | 25 | - | 0 | 40 | 44 | 61
CNC[C@H]1Oc2ccc(NC(=O)Nc3ccccc3)cc2C(=O)N([C@H](C)CO)C[C@H]1C | 0 | - | - | - | - | - | -
C/C=C/c1ccc2c(c1)O[C@H](CN(C)C(=O)COC)[C@H](C)CN([C@@H](C)CO)S2(=O)=O | 0 | - | - | - | - | - | -
